This passage reports IC12 results from ChEMBL document CHEMBL1148169, “Bioactive and other sesquiterpenoids from Porella cordeana” (1993).

Structures are written as SMILES.

Assay [1] has as its system Saccharomyces cerevisiae. Briefly: DNA damaging activity against RS322YK rad52 DNA repair gene deficient Saccharomyces cerevisiae mutant assessed as drug level required to produce 12 mm zone of inhibition after 48 hrs. The assay is classed as functional. A digest of the protocol: (§1)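 Agar well-diffusion test on Saccharomyces cerevisiae strains differing in DNA-repair genes. Sample is placed in a 100 μl well and the plate is incubated 48 h at 37°. The value is the concentration in μg/ml that gives a 12 mm diameter inhibition zone around the well.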

Assay [2] concerns Saccharomyces cerevisiae. The experiment in a line: DNA damaging activity against RS167N rad6 DNA repair gene deficient Saccharomyces cerevisiae mutant assessed as drug level required to produce 12 mm zone of inhibition after 48 hrs. The assay is classed as functional. In short, it runs like this:
as §1

For assay [3], the system named is Saccharomyces cerevisiae. The experiment in a line: DNA damaging activity against DNA repair gene deficient Saccharomyces cerevisiae mutant assessed as drug level required to produce 12 mm zone of inhibition after 48 hrs.

For the compound `CC1(C)CCC[C@]2(C)[C@H]3C(=O)OCC3=CC[C@@H]12` [DRIMENIN], the results for the IC12 in assay [1], in assay [2] and in assay [3] were 200 µg/mL, greater than 1000 µg/mL and greater than 1000 µg/mL, respectively.
As for `C[C@@H]1CCCC2=CC(=O)[C@@H]3[C@@H](C3(C)C)[C@]21C` [ARISTOLONE], the IC12 in assay [1] was 390 µg/mL; in assay [2] it was greater than 1000 µg/mL; in assay [3], greater than 1000 µg/mL.
Regarding `CC1(C)CCC[C@@]2(C)C1=CC(=O)C1=C2C(=O)OC1`, the IC12 in assay [1], in assay [2] and in assay [3] was greater than 1000 µg/mL throughout.
Take `C[C@@H]1[C@@H]2C[C@@]3(C)C(=O)c4ccoc4C[C@@]13C(=O)O2` [NORPINGUISANOLIDE]: the IC12 in assay [1], in assay [2] and in assay [3] was greater than 1000 µg/mL in each case.
In the case of `CC1(C)CCC[C@]2(C)C3=C(COC3=O)C(=O)C[C@@H]12`, the IC12 in assay [1], in assay [2] and in assay [3] was greater than 1000 µg/mL each time.
